Published values collected from several papers.
Compare with care: the assays were run in different laboratories.
CDK4 with cyclin D3: Cyclin-dependent kinase 4, with cyclin D3 (CDK4, Homo sapiens, UniProt P11802)
CDK4 with cyclin D1: Cyclin-dependent kinase 4, with cyclin D1 (CDK4, Homo sapiens, UniProt P11802)
CDK4: Cyclin-dependent kinase 4 (CDK4, Homo sapiens, UniProt P11802)

target | effect on | action | technique | tested at | endpoint | result | Compound
CDK4 with cyclin D3 | cell-free assay | – | – | 0.5 µM | remaining signal | 95.4% | COc1cc2c(cc1OC)-c1[nH]nc(Nc3cccc(F)c3)c1C2
CDK4 with cyclin D3 | binding | – | – | 1 µM | remaining binding | 62% | C[C@H]1CCN(c2nccc(-c3cnn4ncccc34)n2)C1
CDK4 with cyclin D1 | cell-free assay | inhibitor | – | 0.5 µM | remaining signal | 94.1% | C[C@@H]1CCN(C(=O)CC#N)C[C@@H]1N(C)c1ncnc2[nH]ccc12
CDK4 | cell-free assay | – | competition with immobilised ligand | 1 µM | remaining binding | 83% | CN(C)c1ncnc(-c2ccc3nc(Nc4cc(CN5CCN(C(=O)CC(F)(F)F)CC5)ccn4)[nH]c3c2)c1Cl
CDK4 with cyclin D3 | enzyme activity | inhibitor | – | 1 µM | remaining activity | 106% | CC(C)(O)[C@H]1CC[C@H](Nc2ccc3ncc(-c4cccc(C(F)(F)F)c4)n3n2)CC1
CDK4 | binding | – | competition with immobilised ligand | 1 µM | remaining binding | 100% | O=C(N[C@H]1CCCCC/C=C\C2C[C@@]2(C(=O)O)NC(=O)[C@@H]2C[C@@H](Oc3ccncc3)CN2C1=O)OC1CCCC1 (stereo partly drawn)
CDK4 with cyclin D1 | enzyme activity | inhibitor | – | 10 µM | remaining activity | 78% | Cc1sc(C(=O)NC2COC2)cc1-n1cc(NC(=O)Nc2c(F)cccc2Cl)cn1
CDK4 with cyclin D1 | binding | – | – | 1 µM | remaining binding | 100% | N[C@H]1CCN(c2nccc(-c3cnn4ncccc34)n2)C1
CDK4 with cyclin D3 | enzyme activity | inhibitor | – | 1 µM | activity vs control | 92% | Cc1ccc(C(=O)NCc2ccsc2)cc1C#Cc1cn(C(C)C)c2ncnc(N)c12
CDK4 | cell-free assay | inhibitor | TR-FRET | 1 µM | inhibition | 48.2% | O=C(c1ccc(F)cc1)[C@H]1Cc2c(cc([N+](=O)[O-])cc2[N+](=O)[O-])[C@@H](O)[C@@]12C(=O)Nc1ccccc12
CDK4 | cell-free assay | – | competition with immobilised ligand | 1 µM | remaining binding | 100% | N#Cc1ccc(Nc2ccc3[nH]c(=O)[nH]c3c2)c(Cl)c1
CDK4 with cyclin D3 | cell-free assay | – | – | 0.5 µM | remaining signal | 95.5% | COc1ccc(OC)c2c(=S)c3ccccc3[nH]c12
CDK4 with cyclin D3 | cell-free assay | – | competition with immobilised ligand | 1 µM | remaining binding | 100% | CS(=O)(=O)c1cc(C2(NC(=O)c3cncc4c3cnn4-c3ccc(F)cc3)CC2)ccn1
CDK4 with cyclin D3 | cell-free assay | – | – | 0.5 µM | remaining signal | 104% | CS(=O)(=O)CCNCc1ccc(-c2ccc3ncnc(Nc4ccc(OCc5cccc(F)c5)c(Cl)c4)c3c2)o1
CDK4 | cell-free assay | – | competition with immobilised ligand | 1 µM | remaining binding | 100% | CO[C@@H](C)c1c(Nc2ccc([C@@H](N(C)C(=O)C3CCS(=O)(=O)CC3)C(F)(F)F)cc2)cnc2cc(Cl)nn12
CDK4 with cyclin D1 | cell-free assay | inhibitor | – | 20 µM | remaining signal | 17% | Nc1ncnc2occ(-c3ccc(NC(=O)Nc4cc(C(F)(F)F)ccc4F)cc3)c12
CDK4 with cyclin D1 | cell-free assay | – | competition with immobilised ligand | 1 µM | remaining binding | 100% | COc1ccc2c(c1)O[C@@H](c1ccc(OC)c(OC)c1)C[C@H]2NC(=O)C1(c2ccc3c(c2)OC(F)(F)O3)CC1
CDK4 | cell-free assay | inhibitor | TR-FRET | 1 µM | inhibition | 35.6% | O=C(c1ccc(Cl)c(Cl)c1)[C@H]1Cc2c(cc([N+](=O)[O-])cc2[N+](=O)[O-])[C@@H](O)[C@@]12C(=O)Nc1ccccc12
